One data set relates to SARS-CoV-2. Description: Antiviral activity against SARS-CoV-2 in Vero E6 cells. In kind it is cell-based.
For data set [1] the following is noted: dogs; cited from earlier work.
Another data set in a line: physchem. Particulars: pH 6.
The conditions of data set [2]: cynomolgus monkeys; cited from earlier work.
The conditions of data set [3]: rats; cited from earlier work.
The subject of a further data set is ICR mice. Kind of data set: Acute toxicity study in ICR mice. In kind it is in vivo. In short, it runs like this: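 Male ICR mice (28–36 g), 15 animals randomised into five groups of three, fasted 16 h. Each group received one oral gavage dose of test compound at 50, 100, 200, 500 or 1000 mg/kg in 5% DMSO, 5% Solution Hs15 and 90% saline. Mortality was recorded over 7 days; body weight, organ weight and tissue histology were assessed after sacrifice.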

The nature of data set [4]: Stability in simulated intestinal fluid. In kind it is in vitro ADME. The following applies: SIF with pancreatin. In short, it runs like this:
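Simulated intestinal fluid was made to the USP recipe: KH2PO4, 0.2 M NaOH and 10 g/L pancreatin, adjusted to pH 6.8. Test compound stock (2 μM in DMF) was diluted into the fluid and incubated at 37 °C for up to 24 h, sampled at 0, 1, 2, 3, 4, 6 and 24 h. Reactions were stopped with ice-cold acetonitrile, centrifuged, and supernatants analysed by HPLC.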

Values after ≈ are worked out from the molar mass of the structure shown. Where two headings read alike, the source gives them in different places. Where only a bound is given, the exact number is not on record here.

As for `N#C[C@@]1(c2cc(Cl)c3c(N)ncnn23)O[C@H](CO)[C@@H](O)[C@H]1O` [Compound 1a, (2R,3R,4S,5R)-2-(4-amino-5-chloropyrrolo[2,1-f][1,2,4]triazin-7-yl)-3,4-dihydroxy-5-(hydroxymethyl)tetrahydrofuran-2-carbonitrile], in the data set with SARS-CoV-2, the “anti-SARS-CoV-2 activity (in words)” value is recorded as “loss of the anti-SARS-CoV-2 activity”.

With `N#Cc1cc([C@]2(C#N)O[C@H](CO)[C@@H](O)[C@H]2O)n2ncnc(N)c12` [Compound 1d, 4-amino-7-((2R,3R,4S,5R)-2-cyano-3,4-dihydroxy-5-(hydroxymethyl)tetrahydrofuran-2-yl)pyrrolo[2,1-f][1,2,4]triazine-5-carbonitrile], in the data set on SARS-CoV-2, the “anti-SARS-CoV-2 activity (in words)” value is “loss of the anti-SARS-CoV-2 activity”.

The solubility is the concentration that dissolves in the medium under given conditions. Higher therefore signals a readily soluble substance. `N#C[C@@]1(c2ccc3c(N)ncnn23)O[C@H](CO)[C@@H](O)[C@H]1O` [GS-441524]: the “F (oral bioavailability)” value in data set [1] was 85%; in data set [2], 8.3%; in data set [3] it was 33%. In the data set “physchem”, this compound gave a solubility of 105 µg/mL (≈ 360 µM).

On to `CCC(CC)COC(=O)[C@H](C)N[P@](=O)(OC[C@H]1O[C@@](C#N)(c2cc(F)c3c(N)ncnn23)[C@H](O)[C@@H]1O)Oc1ccccc1` [Compound 7, 2-ethylbutyl ((S)-(((2R,3S,4R,5R)-5-(4-amino-5-fluoropyrrolo[2,1-f][1,2,4]triazin-7-yl)-5-cyano-3,4-dihydroxytetrahydrofuran-2-yl)methoxy)(phenoxy)phosphoryl)-L-alaninate], for which, in the data set with SARS-CoV-2, the “anti-SARS-CoV-2 activity (in words)” value is reported as “reduced activity”.

Consider `OC[C@H]1O[C@@H](c2ccc3c(NO)ncnn23)[C@H](O)[C@@H]1O` [Compound 3b, (2S,3R,4S,5R)-2-(4-(hydroxyamino)pyrrolo[2,1-f][1,2,4]triazin-7-yl)-5-(hydroxymethyl)tetrahydrofuran-3,4-diol], for which the “anti-SARS-CoV-2 activity (in words)” value in the data set with SARS-CoV-2 was “did not show any antiviral activity”.

Consider `N#C[C@@]1(c2cc(F)c3c(N)ncnn23)O[C@H](CO)[C@@H](O)[C@H]1O` [Compound 1c, (2R,3R,4S,5R)-2-(4-amino-5-fluoropyrrolo[2,1-f][1,2,4]triazin-7-yl)-3,4-dihydroxy-5-(hydroxymethyl)tetrahydrofuran-2-carbonitrile], for which the entries for the “anti-SARS-CoV-2 activity (in words)” value in the data set on SARS-CoV-2 and in the data set on SARS-CoV-2 (listed as 3c) were “able to inhibit the viral replication” and “moderate anti-SARS-CoV-2 activity”, respectively.

Turning to “(3R,4S,5R)-2-(4-aminopyrrolo[2,1-f][1,2,4]triazin-7-yl)-2-cyclopropyl-5-(hydroxymethyl)tetrahydrofuran-3,4-diol [Compound 2d]”, in the data set on SARS-CoV-2 (at 5 µM), the Inhibition rate is reported as under 10%.

As to `CC(C)C(=O)OC[C@H]1O[C@@](C#N)(c2ccc3c(N)ncnn23)[C@H](O)[C@@H]1O` [Compound 5c, ((2R,3S,4R,5R)-5-(4-aminopyrrolo[2,1-f][1,2,4]triazin-7-yl)-5-cyano-3,4-dihydroxytetrahydrofuran-2-yl)methyl isobutyrate], the “well tolerated oral dosage” value in the data set with ICR mice (single oral dose) is given as “up to 1000 mg/kg”. The mortality result with ICR mice (single oral gavage 50-1000 mg/kg, 7-day observation period) was “No mortality”. In addition, the “changes in body weight, organ weight, or tissue histology” value in the data set with ICR mice (single oral gavage 50-1000 mg/kg, after sacrifice) was “No significant changes”.

In the case of `CC(C)C(=O)O[C@H]1[C@@H](O)[C@](C#N)(c2ccc3c(N)ncnn23)O[C@@H]1CO` [Compound 5a, (2R,3S,4R,5R)-5-(4-aminopyrrolo[2,1-f][1,2,4]triazin-7-yl)-5-cyano-4-hydroxy-2-(hydroxymethyl)tetrahydrofuran-3-yl isobutyrate], the “stability in SIF (in words)” value in data set [4] is reported as “good stability”.

(Values after paper PMC8354861 (Bioorganic & Medicinal Chemistry, 2021).)
